Source: ChEMBL document CHEMBL1140517, “Synthesis, antifungal and antimycobacterial activities of new bis-imidazole derivatives, and prediction of their binding to P450(14DM) by molecular docking and MM/PBSA method” (2007)
In brackets after ≈: the same amount, converted by molar mass.

Key:
Type in all cases: functional
[1] = test system: Candida albicans; assay: Antimicrobial activity against Candida albicans 3038 after 24 hrs
Method in brief: (§1)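 Broth MIC against clinical Candida isolates (C. albicans 3038 and C. glabrata 123). Compounds were taken from 4 mg/mL DMSO stock solutions (stock, not final concentration). Miconazole and amphotericin B served as reference compounds. Each MIC was determined twice in duplicate experiments and read after 24 h and 48 h of incubation.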

[2] = test system: Candida albicans; assay: Antimicrobial activity against Candida albicans 3038 after 48 hrs; method in brief: as §1
[3] = test system: Nakaseomyces glabratus; assay: Antimicrobial activity against Candida glabrata 123 after 24 hrs; method in brief: as §1
[4] = test system: Nakaseomyces glabratus; assay: Antimicrobial activity against Candida glabrata 123 after 48 hrs; method in brief: as §1
[5] = test system: Mycobacterium tuberculosis; assay: Antimicrobial activity against Mycobacterium tuberculosis H37Rv after 24 hrs
[6] = test system: Mycobacterium tuberculosis; assay: Antimicrobial activity against Mycobacterium tuberculosis H37Rv assessed per disk after 24 hrs

SMILES	MIC [1]	MIC [2]	MIC [3]	MIC [4]	MIC [5]	MIC [6]
O=C(c1cccs1)C(Cn1ccnc1)Cn1ccnc1	128 µg/mL (≈ 447 µM)	128 µg/mL (≈ 447 µM)	128 µg/mL (≈ 447 µM)	128 µg/mL (≈ 447 µM)	16 µg/mL (≈ 55.9 µM)	–
COc1ccc(C(=O)C(Cn2ccnc2)Cn2ccnc2)cc1	64 µg/mL (≈ 206 µM)	128 µg/mL (≈ 412 µM)	128 µg/mL (≈ 412 µM)	128 µg/mL (≈ 412 µM)	16 µg/mL (≈ 51.6 µM)	–
O=C(c1ccc(Cl)cc1)C(Cn1ccnc1)Cn1ccnc1	16 µg/mL (≈ 50.8 µM)	32 µg/mL (≈ 102 µM)	32 µg/mL (≈ 102 µM)	64 µg/mL (≈ 203 µM)	16 µg/mL (≈ 50.8 µM)	–
O=C(c1ccc([N+](=O)[O-])cc1)C(Cn1ccnc1)Cn1ccnc1	128 µg/mL (≈ 393 µM)	> 128 µg/mL	128 µg/mL (≈ 393 µM)	> 128 µg/mL	64 µg/mL (≈ 197 µM)	–
CO[C@H]1/C=C/O[C@@]2(C)Oc3c(C)c(O)c4c(O)c(c(/C=N/N5CCN(C)CC5)c(O)c4c3C2=O)NC(=O)/C(C)=C\C=C\[C@H](C)[C@H](O)[C@@H](C)[C@@H](O)[C@@H](C)[C@H](OC(C)=O)[C@@H]1C [RIFAMPIN]	–	–	–	–	–	1 mg
O=C(c1ccc(Br)cc1)C(Cn1ccnc1)Cn1ccnc1	16 µg/mL (≈ 44.5 µM)	32 µg/mL (≈ 89.1 µM)	32 µg/mL (≈ 89.1 µM)	64 µg/mL (≈ 178 µM)	16 µg/mL (≈ 44.5 µM)	–
O=C(c1ccc(Cl)s1)C(Cn1ccnc1)Cn1ccnc1	64 µg/mL (≈ 199 µM)	64 µg/mL (≈ 199 µM)	64 µg/mL (≈ 199 µM)	128 µg/mL (≈ 399 µM)	16 µg/mL (≈ 49.9 µM)	–
O=C(c1ccccc1)C(Cn1ccnc1)Cn1ccnc1	64 µg/mL (≈ 228 µM)	64 µg/mL (≈ 228 µM)	128 µg/mL (≈ 457 µM)	128 µg/mL (≈ 457 µM)	16 µg/mL (≈ 57.1 µM)	–
O=C(c1ccc(Br)s1)C(Cn1ccnc1)Cn1ccnc1	64 µg/mL (≈ 175 µM)	64 µg/mL (≈ 175 µM)	64 µg/mL (≈ 175 µM)	128 µg/mL (≈ 350 µM)	16 µg/mL (≈ 43.8 µM)	–
C[C@@H]1[C@H](O)[C@@H](C)/C=C/C=C/C=C/C=C/C=C/C=C/C=C/[C@H](O[C@@H]2O[C@H](C)[C@@H](O)[C@H](N)[C@@H]2O)C[C@@H]2O[C@](O)(C[C@@H](O)C[C@@H](O)[C@H](O)CC[C@@H](O)C[C@@H](O)CC(=O)O[C@H]1C)C[C@H](O)[C@H]2C(=O)O [AMPHOTERICIN B]	1 µg/mL (≈ 1.08 µM)	2 µg/mL (≈ 2.16 µM)	0.5 µg/mL (≈ 0.541 µM)	2 µg/mL (≈ 2.16 µM)	–	–
Clc1ccc(COC(Cn2ccnc2)c2ccc(Cl)cc2Cl)c(Cl)c1 (stereo not drawn) [MICONAZOLE]	2.5 µg/mL (≈ 6.01 µM)	5 µg/mL (≈ 12 µM)	1.25 µg/mL (≈ 3 µM)	2.5 µg/mL (≈ 6.01 µM)	–	–
OC(c1ccc(Br)cc1)C(Cn1ccnc1)Cn1ccnc1 (stereo not drawn)	128 µg/mL (≈ 354 µM)	> 128 µg/mL	128 µg/mL (≈ 354 µM)	–	8 µg/mL (≈ 22.1 µM)	–
COc1ccc(C(O)C(Cn2ccnc2)Cn2ccnc2)cc1 (stereo not drawn)	128 µg/mL (≈ 410 µM)	> 128 µg/mL	128 µg/mL (≈ 410 µM)	> 128 µg/mL	64 µg/mL (≈ 205 µM)	–
O=C(c1ccc(-c2ccccc2)cc1)C(Cn1ccnc1)Cn1ccnc1	2 µg/mL (≈ 5.61 µM)	4 µg/mL (≈ 11.2 µM)	4 µg/mL (≈ 11.2 µM)	8 µg/mL (≈ 22.4 µM)	8 µg/mL (≈ 22.4 µM)	–
Cc1ccc(C(=O)C(Cn2ccnc2)Cn2ccnc2)cc1	64 µg/mL (≈ 217 µM)	128 µg/mL (≈ 435 µM)	128 µg/mL (≈ 435 µM)	128 µg/mL (≈ 435 µM)	8 µg/mL (≈ 27.2 µM)	–
O=C(c1ccc(F)cc1)C(Cn1ccnc1)Cn1ccnc1	64 µg/mL (≈ 215 µM)	128 µg/mL (≈ 429 µM)	128 µg/mL (≈ 429 µM)	128 µg/mL (≈ 429 µM)	16 µg/mL (≈ 53.6 µM)	–
